# High-throughput results as filed in PubChem.
# Smad3 FoxH1 inh: blocks human Smad3 binding to FoxH1 peptide; TR-FRET Smad3/Dy647-FoxH1 peptide binding, europium anti-His; inhibition, % at 25 µM; hit rate 0.29% among 88,000;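 active means compounds that reduce the energy-transfer binding signal between the protein and its labelled peptide by more than half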;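 further: 0% = Smad3 plus labelled peptide maximal FRET and 100% = peptide-only background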
# CD11b adhes inh: inhibitors of human CD11b/CD18 binding to fibrinogen; K562 CD11b/CD18 adhesion to fibrinogen, ATPlite luminescence; Mn2+ added to activate the integrin; inhibition, % at 10 µM; hit rate 0.54% among 93,000;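 active means primary inhibition of 50% or more at 10 µM, then 40% or more on retest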
# sEH inhibitor: soluble epoxide hydrolase (human) inhibition; recombinant human sEH enzymatic activity assay; inhibition, % at 2 µM; hit rate 0.34% among 91,000; P34913; in the data active means inhibition above about 80%
# Target sequence (P34913 whole entry, looked up): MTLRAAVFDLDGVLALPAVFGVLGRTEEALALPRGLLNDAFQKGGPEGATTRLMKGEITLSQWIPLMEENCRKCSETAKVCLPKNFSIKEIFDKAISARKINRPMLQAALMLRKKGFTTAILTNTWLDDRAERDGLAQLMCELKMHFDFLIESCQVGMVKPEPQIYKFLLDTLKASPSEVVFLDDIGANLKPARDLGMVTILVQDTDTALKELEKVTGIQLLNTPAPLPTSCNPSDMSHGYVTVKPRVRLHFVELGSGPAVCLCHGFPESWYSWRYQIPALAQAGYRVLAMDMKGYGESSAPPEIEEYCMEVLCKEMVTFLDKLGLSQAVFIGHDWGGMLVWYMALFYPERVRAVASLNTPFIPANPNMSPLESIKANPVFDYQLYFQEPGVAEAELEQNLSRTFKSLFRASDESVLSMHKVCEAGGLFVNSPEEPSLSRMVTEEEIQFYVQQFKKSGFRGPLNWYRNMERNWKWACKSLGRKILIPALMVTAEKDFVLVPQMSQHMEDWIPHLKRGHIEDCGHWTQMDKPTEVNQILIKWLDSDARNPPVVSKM
# sEH act: increases human soluble epoxide hydrolase activity; AID 717; purified human sEH enzymatic activity, activator screen; P34913; hit rate 0.04% among 91,000; activation, % at 2 µM; in the data active means activation above about 37%
# Rev-RRE block: HIV Rev-RRE protein-RNA interaction inhibition; Rev peptide-RRE RNA binding, FRET; inhibition, % at 8 µM; hit rate 0.79% among 97,000; AID 704;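 active means inhibition above the screen-wide mean plus 3 SD, cut at about 35% in these data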;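 further: 0% = median DMSO wells and 100% = median Neomycin B control wells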
# Target sequence (P05866 whole entry, looked up): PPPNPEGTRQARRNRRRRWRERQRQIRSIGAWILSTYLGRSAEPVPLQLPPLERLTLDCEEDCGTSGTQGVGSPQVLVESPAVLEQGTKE
#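 Material: labelled RRE RNA duplex and labelled Rev peptide / Buffer or medium: HEPES pH 7.5 salt buffer with EDTA / Compound dosing: single point, 8 µM final nominal compound concentration / Benchmarks: DMSO low control, neomycin B high control / Timing: 5 min preincubation and 15 min binding, 25 °C / Technique: FRET fluorescence readout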
# Mac1 fbg enh: increases human CD11b/CD18 adhesion to fibrinogen; activation, % at 10 µM; AID 1499; hit rate 0.07% among 93,000; P05107+P11215; K562 CD11b/CD18 adhesion to fibrinogen, ATPlite luminescence;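 active means 10 µM primary screen giving 50% or more activity, confirmed by 40% or more on retest at that dose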
# * marks the source's active call; other numbers are inactive results; / = no result shown; [ ] = remark or other dose. Hits are enriched below; roughly 1.6% of the tested compounds scored in any of these assays.
SMILES,Smad3 FoxH1 inh,CD11b adhes inh,sEH inhibitor,sEH act,Rev-RRE block,Mac1 fbg enh
COc1cc(/C=C2\SC(c3ccc(C)cc3)=NC2=O)ccc1O,/,29.2,-2.3,1.2,77.0*[fluorescence artefact?],11.2
CCN(Cc1cc(Cl)cc(C)c1O)Cc1c(O)ccc2ccccc12,6.9,/,/,/,/,/
CCN1CCc2c(sc(N)c2C#N)C1,15.4,2.2,4.5,0.4,69.0*,-3.1
O=C(NNC1=C(C(=O)C(F)(F)F)CCC1)c1ccc(Br)cc1,6.1,97.3*,2.3,0.4,1.2,-10.4
C[N+](C)(C)CCCSc1nc2ccccc2[nH]1,19.8,/,/,/,/,/
Nc1cc2c([N+](=O)[O-])cccc2o1,-10.6,13.3,9.5,-6.2,50.6*,-1.2
COc1ccc(/C=C2\SC(c3ccc(C)cc3)=NC2=O)cc1OC,/,1.4,-7.5,5.4,112.8*[fluorescence artefact?],6.4
CCn1c(COc2ccccc2)nnc1SCC(=O)C(C)(C)C,58.7*[fluorescence artefact?],-1.4,-16.1,12.8,-1.9,-2.6
Oc1c(Cl)cc(Cl)cc1C=Nc1ccc2c(c1)OCCO2,4.7,-8.5,-6.3,3.9,45.7*,1.0
CC(=O)O[C@H]1CC[C@@]2(C)[C@@H](CC[C@H]3[C@H]2CC(=O)[C@]2(C)[C@@H]3C[C@H]3CC(C)=CC(=O)[C@@H]32)C1,15.1,/,/,/,/,/
O=C(Cc1ccc(Br)cc1)OCC(=O)c1ccc2c(c1)OCCO2,3.8,/,6.2,-4.6,14.1,/
O=C(NCC(c1cccs1)N1CCOCC1)c1ccccc1NS(=O)(=O)c1ccc(Cl)c([N+](=O)[O-])c1 (configuration not stated),/,101.4*,/,/,/,-9.6
Cn1ncc2c(Cl)ncnc21,-1.0,/,/,/,/,/
CCn1c(SCC(=O)c2ccc3c(c2)Cc2ccccc2-3)nnc1-c1ccc(N)cc1,/,1.2,4.3,-5.5,3.0,91.8*
CN(C)CC[C@@H](C(=O)C(C)(C)C)c1ccccn1,-7.9,/,/,/,/,/
CCCc1ccc(Oc2cn[nH]c2-c2ccc(O)c(C)c2O)cc1,5.7,101.0*,/,/,/,-11.2
Cc1ccc2c(c1)N[C@H](c1ccc(C(=O)O)cc1)c1cccn1-2,13.1,/,/,/,/,/
O=C(O)c1c[nH]c2cc(OCc3ccccc3)ccc2c1=O,-8.7,/,/,/,/,/
C/C(=N\NC(=O)c1cccc(S(=O)(=O)Nc2ccccc2Cl)c1)c1ccc(-n2ccnc2)cc1,/,11.7,86.9*,-87.2,0.9,0.6
O=S(=O)(O)c1ccc2c(N=Nc3c(O)ccc4ccccc34)cccc2c1,9.2,/,/,/,/,/
COC(=O)C1=C(C)N=c2s/c(=C/c3ccoc3)c(=O)n2C1c1ccccc1 (configuration not stated),7.4,3.1,5.9,-3.8,50.7*,4.7
CCOc1cc(/C=C(/C#N)C(=O)Nc2ccc(O)cc2)cc(Br)c1O,/,49.9,0.6,-0.5,117.4*[fluorescence artefact?],-4.6
O=C(CS(=O)(=O)Cc1ccccc1)Nc1nc2ccccc2s1,-2.3,-46.4,-3.5,4.0,10.3,1.4
C=CC[n+]1c(-c2ccc(OCC)cc2)csc1NNC(=O)Nc1ccccc1,13.5,86.5*,40.7,-41.2,3.2,-8.0
CCOC(=O)Nc1ccc2c(c1)N(C(=O)OC)c1ccccc1CC2,/,-2.2,-44.2,41.0*,2.5,1.0
SMILES,Smad3 FoxH1 inh,CD11b adhes inh,sEH inhibitor,sEH act,Rev-RRE block,Mac1 fbg enh
Cc1cccc2cc3c(N)c(C#N)sc3nc12,/,-9.0,0.6,-3.7,35.0,-0.5
CNS(=O)(=O)c1ccccc1C(=N)c1ccccc1,1.9,/,/,/,/,/
O=C(O)[C@H](Cc1ccc(O)c([N+](=O)[O-])c1)N1C(=O)c2ccccc2C1=O,9.2,/,/,/,/,/
Cc1nnc(S(=O)(=O)c2ccc(N=Nc3c(N)nc(N)nc3N)cc2)s1,-6.3,/,/,/,/,/
COc1ccc(NS(=O)(=O)c2cccc(C(=O)N/N=C(\C)c3ccc(-n4ccnc4)cc3)c2)cc1,/,20.4,39.1,-40.4,1.9,22.1
O=C(Nc1nn[nH]n1)c1nc(-c2ccccc2)cc(=O)[nH]1,7.5,/,/,/,/,/
O=C1CC(NCc2cccs2)C(=O)N1c1ccc(Cl)cc1 (configuration not stated),13.1,66.0*,-1.8,4.6,4.9,-1.8
O=C(NCC(c1cccs1)N1CCOCC1)c1ccccc1NS(=O)(=O)c1cccc([N+](=O)[O-])c1 (configuration not stated),/,70.9,/,/,/,-5.3
COC(=O)[C@]1(C)CCC(c2ccc(C)cc2)=C(CC(=O)O)C1,5.3,/,/,/,/,/
C[C@H](CCC(=O)O)[C@@H]1CC[C@@H]2[C@H]3CC[C@@H]4C[C@H](O)CC[C@@]4(C)[C@@H]3CC[C@]21C,5.1,/,/,/,/,/
CC1CCN(CC(O)COc2cccc(F)c2)CC1 (configuration not stated),-8.7,87.4*,/,/,6.6,-4.0
Cc1sc(NC(=O)c2sc3nc4c(C)cccc4cc3c2N)c(C#N)c1C,/,/,3.3,-4.4,101.5*[fluorescence artefact?],/
COc1ccc(/C=C2/SC(=O)N(CCC(=O)Nc3ccc(C)cc3)C2=O)cc1OC,/,-2.2,/,/,/,42.1
COC(=O)C1=C(C)N(Cc2ccc(C)cc2)C(=O)/C1=C\c1ccc(O)c(OC)c1,/,36.9,-5.9,4.8,2.9,-4.7
CC1=NOC(=O)/C1=C/c1ccc(N(C)C)cc1,/,4.0,-0.5,1.4,86.2*,-5.6
COc1ccc(C2C(C(C)=O)=C(C)N=c3s/c(=C/c4ccc5c(c4)OCO5)c(=O)n32)cc1 (configuration not stated),-0.6,-16.6,-3.9,4.9,43.6*,95.6
NC(N)=NCCCC(=O)O,-18.4,/,/,/,/,/
Nc1cc(-c2ccccc2)nn1S(=O)(=O)c1ccc(F)cc1,9.4,63.0*,-6.0,3.2,3.5,-2.4
O=S(=O)(Nc1nc2ccccc2s1)c1ccc(Cl)s1,27.8,74.5*,-17.2,17.3,8.2,-5.2
COc1ccc2cc(C3(C)NC(=O)NC3=O)ccc2c1 (configuration not stated),9.4,-2.3,/,/,36.9*,3.6
OCc1nc2ccccc2n1CC(O)Cn1ccc2ccccc21 (configuration not stated),2.8,28.9,-1.2,-0.9,0.3,-2.8
[O-][n+]1c2c(c3c4non(O)c4ccc31)CCCC2,-7.4,96.0*,-1.2,0.6,4.0,-5.9
CN1CC[C@@H](CN2c3ccccc3Sc3ccccc32)C1,6.6,/,/,/,/,/
CCCc1ccc(Oc2c(-c3ccc(O)c(C)c3O)n[nH]c2C)cc1,3.7,28.6,/,/,/,-8.4
COc1cc(/C=C2\SC(N3CCc4ccccc4C3)=NC2=O)cc(OC)c1OC,/,25.6,/,/,/,1.2
SMILES,Smad3 FoxH1 inh,CD11b adhes inh,sEH inhibitor,sEH act,Rev-RRE block,Mac1 fbg enh
CC(C)N1CCc2c(sc(N)c2C#N)C1,5.6,-1.2,/,/,/,2.5
Nc1nc(=O)c2[nH]cnc2n1O,-3.4,/,/,/,/,/
CCOCCCNC(=O)C1CCC(CNS(=O)(=O)c2cccc3nsnc23)CC1 (configuration not stated),-5.6,/,/,/,/,/
COC(=O)c1ccc2c(c1)C(C)(C)C(/C=C/c1ccccc1O)=[N+]2C,/,/,-4.6,1.5,78.6*[fluorescence artefact?],/
COc1c(O)ccc2c1CN1CCc3cc4c(cc3[C@@H]1C2)OCO4,2.3,/,/,/,/,/
N=C1/C(=C\c2ccc(SCc3ccco3)o2)C(=O)N=C2SC=NN12,/,/,-13.6,13.8,58.9*,/
CN1/C(=C/C=C(/C#N)C(N)=O)C(C)(C)c2ccccc21,/,/,-5.6,8.0,47.2*,/
NC(N)=N/N=C(/c1ccc(Cl)cc1)C1CC1,-11.8,/,/,/,/,/
